Laboratory results reported in ChEMBL document CHEMBL1143955, “Synthesis and exploration of novel curcumin analogues as anti-malarial agents” (Bioorg Med Chem, 2008).
≈ marks a conversion by molar mass, not a printed value. Calls of active or inactive are those of the source. The rule behind the calls is not given here.

How the values were obtained:
Type in all cases: functional, organism-based
[1] = tested on: Plasmodium falciparum; test: Antimalarial activity against chloroquine-sensitive Plasmodium falciparum FCK2
Summary of the method: (§1)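 Sorbitol-synchronised P. falciparum cultured in RPMI 1640 with 10% human serum, 0.225% sodium bicarbonate and 0.01 mg/mL gentamicin. Infected red cells (1–2% parasitemia, ring stage) were used at 2% hematocrit with varying inhibitor concentrations (final DMSO ≤0.05%; 0.05% DMSO as solvent control), starting at early trophozoite and dosing up to day 4. Parasitemia was read by Giemsa microscopy, and IC50 was fitted by non-linear regression of relative % parasitemia versus log concentration.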

[2] = tested on: Plasmodium falciparum; test: Antimalarial activity against chloroquine-resistant Plasmodium falciparum MP14; summary of the method: as §1
[3] = tested on: Plasmodium falciparum; test: Antimalarial activity against chloroquine-sensitive Plasmodium falciparum FCK2 in red blood cells as reduced parasitemia in [3H]hypoxanthine uptake; conditions: in the assay text read “by microscopic examination” for “in [3H]hypoxanthine uptake”
[4] = tested on: Plasmodium falciparum; test: Antimalarial activity against chloroquine-resistant Plasmodium falciparum MP14 in red blood cells as reduced parasitemia in [3H]hypoxanthine uptake assay
Summary of the method: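 Ring-stage synchronised parasites were used at 2–3% hematocrit and 1–2% initial parasitemia, in duplicate. Varying inhibitor concentrations (final DMSO ≤0.05%) were added in fresh medium every 24 h for 48 h. [3H]-hypoxanthine was then added for 36 h, and cells were harvested onto glass-fibre filters and read by scintillation counting. IC50 came from a non-linear regression fit of relative % parasitemia versus log concentration.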

SMILES	IC50 [1] [µM]	MIC [1] [µM]	IC50 [2] [µM]	MIC [2] [µM]	Activity [3]	Activity [4]
COc1cc(/C=C/C(=O)C(=Cc2ccc(O)cc2)C(=O)/C=C/c2ccc(O)c(OC)c2)ccc1O	5.85	23.7 (≈ 11.2 µg/mL)	5.36	23.1 (≈ 10.9 µg/mL)	–	–
COc1cc(/C=C/c2cc(/C=C/c3ccc(O)c(OC)c3)n(-c3ccc(Cl)cc3Cl)n2)ccc1O	4.65	21.8 (≈ 11.1 µg/mL)	4.8	21.4 (≈ 10.9 µg/mL)	–	–
COc1cc(/C=C/c2cc(/C=C/c3ccc(O)c(OC)c3)on2)ccc1O	8.44	27.3 (≈ 9.98 µg/mL)	7.92	25.3 (≈ 9.24 µg/mL)	–	–
COc1cc(/C=C/c2cc(/C=C/c3ccc(O)c(OC)c3)[nH]n2)ccc1O [CURCUMIN PYRAZOLE]	0.48	3.9 (≈ 1.42 µg/mL)	0.45	3.6 (≈ 1.31 µg/mL)	–	–
COc1cc(/C=C/C(=O)C(=Cc2ccccc2)C(=O)/C=C/c2ccc(O)c(OC)c2)ccc1O	3.89	16.5 (≈ 7.53 µg/mL)	4.12	17.2 (≈ 7.85 µg/mL)	–	–
COc1ccc(/C=C/C(=O)CC(=O)/C=C/c2ccc(OC)c(OC)c2)cc1OC [TETRAMETHOXYCURCUMIN]	7.86	29.6 (≈ 11.7 µg/mL)	8.4	29.1 (≈ 11.5 µg/mL)	–	–
COc1cc(C=C(C(=O)/C=C/c2ccc(O)c(OC)c2)C(=O)/C=C/c2ccc(O)c(OC)c2)ccc1O	0.92	5.2 (≈ 2.61 µg/mL)	0.75	4.8 (≈ 2.41 µg/mL)	–	–
COc1cc(/C=C/c2cc(/C=C/c3ccc(O)c(OC)c3)n(-c3ccccc3)n2)ccc1O	8.48	22.4 (≈ 9.87 µg/mL)	9.1	25 (≈ 11 µg/mL)	–	–
COc1cc(/C=C/C(=O)CC(=O)/C=C/c2ccc(O)c(OC)c2)ccc1O [CURCUMIN]	3.25	13.2 (≈ 4.86 µg/mL)	4.21	14.4 (≈ 5.3 µg/mL)	–	–
COc1cc(/C=C/c2cc(/C=C/c3ccc(O)c(OC)c3)n(-c3cccc([N+](=O)[O-])c3)n2)ccc1O	0.87	4.9 (≈ 2.38 µg/mL)	0.89	5.1 (≈ 2.48 µg/mL)	Active	Active
COc1cc(/C=C/C(=O)CC(=O)/C=C/c2ccc(OC(C)=O)c(OC)c2)ccc1OC(C)=O	2.34	14.9 (≈ 6.74 µg/mL)	2.51	15.3 (≈ 6.92 µg/mL)	–	–
COc1cc(/C=C/c2cc(/C=C/c3ccc(O)c(OC)c3)n(-c3ccc(F)cc3)n2)ccc1O	2.42	14.3 (≈ 6.56 µg/mL)	2.1	12.9 (≈ 5.91 µg/mL)	–	–
COc1ccc(-n2nc(/C=C/c3ccc(O)c(OC)c3)cc2/C=C/c2ccc(O)c(OC)c2)cc1	22.6	35.8 (≈ 16.8 µg/mL)	24.6	41.2 (≈ 19.4 µg/mL)	–	–
